The source made the active and inactive calls. The rule behind the calls is not given here.
What was measured:
HeLa [1] = test: Induction of cell morphological changes in human HeLa cells assessed as cell detachment from substrate at 3 to 5 uM after 24 hrs by Hoechst 33258 staining-based phase contrast microscopy in presence of UVA light; type: functional
[2] = Dark toxicity against human HaCaT cells assessed as cell survival at 10 uM incubated for 6 hrs measured after 24 hrs by MTT assay; type: cell-based; settings: read-out: Survival
Method in brief: (§1)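 Cells (HaCaT and HeLa in DMEM, HEp-2 in RPMI, each with 10% FBS, at 37 °C and 5% CO2) were treated at 60–70% confluence. The compound was added from a 10^-3 M DMSO stock in medium with 1% FBS (final DMSO <0.5%) at 3·10^-6 to 2.5·10^-5 M and kept in the dark (6 h per table footnote, 18 h per methods). After 24 h, MTT at 50 µg/mL for 4 h, read at 542 nm as % of control OD.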

HeLa [3] = test: Induction of apoptotic morphological changes in human HeLa cells at LD50 after 24 hrs by Hoechst 33258 staining-based fluorescence microscopy in presence of UVA light; type: functional, cell-based
HeLa [4] = test: Induction of necrotic morphological changes in human HeLa cells at LD50 after 24 hrs by Hoechst 33258 staining-based fluorescence microscopy in presence of UVA light; type: functional, cell-based
HaCaT [5] = test: Induction of necrotic morphological changes in human HaCaT cells at LD50 after 24 hrs by Hoechst 33258 staining-based fluorescence microscopy in presence of UVA light; type: cell-based
HeLa [6] = test: Drug uptake in human HeLa cells at 1 uM after 6 hrs by fluorescence microscopy; type: ADME, cell-based
Method in brief: (§2)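 Cells on glass coverslips at 60–70% confluence were exposed to 1×10^-6 M compound in medium with 1% FBS (DMSO <0.5%) for 6 h at 37 °C. After two PBS washes they were imaged live under UV excitation (365 nm), with blue excitation (460–490 nm) also used. Untreated cells served as autofluorescence controls.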

[7] = Dark toxicity against human Hep2 cells assessed as cell survival at 5 uM incubated for 6 hrs measured after 24 hrs by MTT assay; type: cell-based, HEp-2; settings: read-out: Survival; method in brief: as §1
HaCaT [8] = test: Induction of cell morphological changes in human HaCaT cells assessed as appearance of necrotic cells with loss of membrane integrity at 3 to 5 uM after 24 hrs by Hoechst 33258 staining-based phase contrast microscopy in presence of UVA light
HaCaT [9] = test: Induction of cell morphological changes in human HaCaT cells assessed as cell elongation at 3 to 5 uM after 24 hrs by Hoechst 33258 staining-based phase contrast microscopy in presence of UVA light
[10] = Induction of microtubule disruption in human HeLa cells assessed as abnormality in chromosome distribution at LD50 after 24 hrs by immunofluorescence assay in presence of UVA light; type: cell-based
[11] = Dark toxicity against human HeLa cells assessed as cell survival at 5 uM incubated for 6 hrs measured after 24 hrs by MTT assay; type: cell-based; settings: read-out: Survival; method in brief: as §1
HaCaT [12] = test: Induction of cell morphological changes in human HaCaT cells assessed as deep deformation of cell membrane at LD90 after 24 hrs by Hoechst 33258 staining-based phase contrast microscopy in presence of 1 to 2 J/Cm'2 UVA light
HaCaT [13] = test: Phototoxicity against human HaCaT cells assessed as cell lethality at 3 to 250 uM incubated for 6 hrs followed by UV irradiation at 1 J/cm'2 measured after 24 hrs by MTT assay; type: cell-based
Method in brief: (§3)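 Cultures at 60–70% confluence were loaded with the photosensitizer for 6 h in medium with 1% FBS and <0.5% DMSO. Medium was then replaced and cells were irradiated with UVA (300–400 nm, 15.9 W/m² at 10 cm), then washed and kept in complete medium for 24 h. Survival was read by MTT (50 µg/mL, 4 h, 542 nm) as % of untreated control OD.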

HaCaT [14] = test: Induction of apoptosis in human HaCaT cells at LD50 after 24 hrs by acridine orange/ethidium bromide staining-based assay in presence of 0.25 to 0.5 J/cm'2 UVA light; type: cell-based
[15] = Dark toxicity against human HeLa cells assessed as cell survival at 10 uM incubated for 6 hrs measured after 24 hrs by MTT assay; type: cell-based; settings: read-out: Survival; method in brief: as §1
HEp-2 [16] = test: Induction of microtubule disruption in human Hep2 cells assessed as increase in mitotic index at LD50 after 24 hrs by immunofluorescence assay in presence of UVA light; type: cell-based
HaCaT [17] = test: Induction of morphological changes in human HaCaT cells assessed as nuclear retraction at LD50 after 24 hrs by Hoechst 33258 staining-based fluorescence microscopy in presence of UVA light; type: cell-based
HEp-2 [18] = test: Induction of microtubule disruption in human Hep2 cells assessed as appearance of extrapoles at LD50 after 24 hrs by immunofluorescence assay in presence of UVA light; type: cell-based
HaCaT [19] = test: Drug uptake in human HaCaT cells at 1 uM after 6 hrs by fluorescence microscopy; type: ADME, cell-based; method in brief: as §2
HeLa [20] = test: Induction of cell morphological changes in human HeLa cells assessed as cellular stretching at 3 to 5 uM after 24 hrs by Hoechst 33258 staining-based phase contrast microscopy in presence of UVA light; type: functional
HaCaT [21] = test: Induction of necrosis in human HaCaT cells at LD50 after 24 hrs by acridine orange/ethidium bromide staining-based assay in presence of 0.25 to 0.5 J/cm'2 UVA light; type: cell-based
HeLa [22] = test: Increase in mitotic nuclei level in human HeLa cells at LD50 after 24 hrs by Hoechst 33258 staining-based fluorescence microscopy in presence of UVA light; type: functional, cell-based
[23] = Phototoxicity against human Hep2 cells assessed as cell lethality at 3 to 250 uM incubated for 6 hrs followed by UV irradiation at 0.5 J/cm'2 measured after 24 hrs by MTT assay; type: functional, HEp-2; method in brief: as §3
[24] = Dark toxicity against human HaCaT cells assessed as cell survival at 5 uM incubated for 6 hrs measured after 24 hrs by MTT assay; type: cell-based; settings: read-out: Survival; method in brief: as §1
HEp-2 [25] = test: Induction of cell morphological changes in human Hep2 cells assessed as appearance of rounded cells at 3 to 5 uM after 24 hrs by Hoechst 33258 staining-based phase contrast microscopy in presence of UVA light; type: functional
HeLa [26] = test: Induction of cell morphological changes in human HeLa cells assessed as cytoplasmic retraction at 3 to 5 uM after 24 hrs by Hoechst 33258 staining-based phase contrast microscopy in presence of UVA light; type: functional
[27] = Drug uptake in golgi apparatus of human HaCaT cells at 1 uM after 6 hrs by NBD dye-based fluorescence microscopy; type: ADME, cell-based
Method in brief: (§4)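 Cells grown on glass coverslips were incubated with 1×10^-6 M photosensitizer for 6 h at 37 °C, washed twice in PBS and imaged live by fluorescence microscopy. Organelle probes (ER-Tracker, ex 374/em 430 nm; NBD-Golgi, ex 466/em 536 nm) were applied for 30 min at the supplier's concentrations, and their patterns were compared with the compound signal.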

HeLa [28] = test: Phototoxicity against human HeLa cells assessed as cell lethality at 3 to 250 uM incubated for 6 hrs followed by UV irradiation at 1 J/cm'2 measured after 24 hrs by MTT assay; type: functional; method in brief: as §3
[29] = Drug uptake in golgi apparatus of human HeLa cells at 1 uM after 6 hrs by NBD dye-based fluorescence microscopy; type: ADME, cell-based; method in brief: as §4

Structure (SMILES)	Activity (HeLa [1])	viability at 6 h, 10 µM [2] [%]	Activity (HeLa [3])	Activity (HeLa [4])	Activity (HaCaT [5])	Drug uptake (HeLa [6])	viability at 6 h, 5 µM [7] [%]	Activity (HaCaT [8])	Activity (HaCaT [9])	Activity [10]	viability at 6 h, 5 µM [11] [%]	Activity (HaCaT [12])	mortality (HaCaT [13]) [%]	Activity (HaCaT [14])	viability at 6 h, 10 µM [15] [%]	Activity (HEp-2 [16])	Activity (HaCaT [17])	Activity (HEp-2 [18])	Drug uptake (HaCaT [19])	Activity (HeLa [20])	further results
COc1cc(C#Cc2ccc(C#Cc3cc(OC)c(C#CCO[C@@H]4O[C@H](CO)[C@@H](O)[C@H](O)[C@H]4O)cc3OC)c(N(C)C)c2)c(OC)cc1C#CCO[C@@H]1O[C@H](CO)[C@@H](O)[C@H](O)[C@H]1O	Active	71.5	Active	Active	Toxic	Active	96.3	Toxic	Toxic	Active	95.4	Toxic	> 50	Toxic	82.2	Active	Toxic	Active	Active	Active	Activity (HaCaT [21]): Toxic; Activity (HeLa [22]): Active; mortality [23]: >50%; viability at 6 h, 5 µM [24]: 91.4%; Activity (HEp-2 [25]): Active; Activity (HeLa [26]): Active; Drug uptake [27]: Active; mortality (HeLa [28]): >50%; Drug uptake [29]: Active
COc1cc(C#Cc2ccc(C#CCO[C@@H]3O[C@H](CO)[C@@H](O)[C@H](O)[C@H]3O)cc2N(C)C)c(OC)cc1C#Cc1ccc(C#CCO[C@@H]2O[C@H](CO)[C@@H](O)[C@H](O)[C@H]2O)cc1N(C)C	Active	70.2	Active	Active	Toxic	Active	95.7	Toxic	Toxic	Active	93.5	Toxic	> 50	Toxic	76.9	Active	Toxic	Active	Active	Active	Activity (HaCaT [21]): Toxic; Activity (HeLa [22]): Active; mortality [23]: >50%; viability at 6 h, 5 µM [24]: 90.9%; Activity (HEp-2 [25]): Active; Activity (HeLa [26]): Active; Drug uptake [27]: Active; mortality (HeLa [28]): >50%; Drug uptake [29]: Active

Source: ChEMBL document CHEMBL3769305, “Glucose-functionalized amino-OPEs as biocompatible photosensitizers in PDT” (Eur J Med Chem, 2016)
